We go through 6 compounds from ChEMBL document CHEMBL2346587, “Design, synthesis, and evaluation of a water-soluble antofine analogue with high antiproliferative and antitumor activity” (Bioorg Med Chem, 2013).

Values after ≈ are worked out from the molar mass of the structure shown.

One data set concerns HCT-116. The data set can be described thus: Cytotoxicity against human HCT116 cells after 72 hrs by SRB assay. In kind it is functional, cell-based. Particulars: HCT-116, 72 h. An outline of the steps: (§1)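 SRB growth assay: 5 × 10^3 cells/well exposed to a concentration series for 72 h; fixed in 10% TCA 30 min at 4 °C, stained with 0.4% SRB in 1% acetic acid 30 min, dye dissolved in 10 mM Tris pH 10.0, absorbance at 515 nm. Viability relative to vehicle control; IC50 by non-linear regression; at least three experiments. A549-Pa is a paclitaxel-resistant A549 subline.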
Background: The SRB assay estimates cell density from bound dye.

Data set [1] relates to A549. The data set can be described thus: Cytotoxicity against human paclitaxel-resistant A549 cells after 72 hrs by SRB assay. The class given is functional, cell-based. The following applies: A549, 72 h. The gist of the method: as §1
The next data set has as its system SK-HEP1. The data set can be described thus: Cytotoxicity against human SKHEP1 cells after 72 hrs by SRB assay. The class given is functional, cell-based. The following applies: SK-HEP1, 72 h. The gist of the method:
as §1

Data set [2] deals with A549. The data set can be described thus: Cytotoxicity against human A549 cells after 72 hrs by SRB assay. In kind it is functional, cell-based. Particulars: A549, 72 h. An outline of the steps:
as §1

A further data set deals with HCT-15. Kind of data set: Cytotoxicity against human HCT15 cells after 72 hrs by SRB assay. The class given is functional, cell-based. The following applies: HCT-15, 72 h. The gist of the method: as §1
Data set [3] can be described thus: Thermodynamic solubility of the compound in 1:1 mixture of phosphate buffer:ethanol. In kind it is physicochemical.
Data set [4] in a line: Thermodynamic solubility of the compound in phosphate buffer at pH 7.4. Particulars: read-out: Therm_solubility. In kind it is physicochemical.
For another data set, the system named is SNU-638. Kind of data set: Cytotoxicity against human SNU638 cells after 72 hrs by SRB assay. The following applies: SNU-638, 72 h. The class given is functional, cell-based. An outline of the steps: as §1
Data set [5] concerns the target ATP-dependent translocase ABCB1 (Homo sapiens, UniProt P08183). The data set can be described thus: Inhibition of P-gp activity in human paclitaxel-resistant A549 cells assessed as rhodamine 123 accumulation at 10 nM after 72 hrs by FACS analysis (reference value: 14.4 %). The class given is cell-based. Set-up: scale not given: the % may be the effect or the level left. Particulars: a549, 72 h, 0.01 µM. An outline of the steps: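 Paclitaxel-resistant A549-Pa cells seeded at 1 × 10^5 cells/dish, pretreated with compound for 72 h, then loaded with rhodamine-123 in culture medium at 37 °C, 5% CO2, in the dark for 90 min. Cells were trypsinized, washed twice in ice-cold PBS, and analysed immediately by flow cytometry (488 nm laser; green fluorescence through a 530 nm band-pass filter).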
On the technique in general: A flow cytometer gives signals particle by particle.

Sequence of ATP-dependent translocase ABCB1 (P08183 whole entry): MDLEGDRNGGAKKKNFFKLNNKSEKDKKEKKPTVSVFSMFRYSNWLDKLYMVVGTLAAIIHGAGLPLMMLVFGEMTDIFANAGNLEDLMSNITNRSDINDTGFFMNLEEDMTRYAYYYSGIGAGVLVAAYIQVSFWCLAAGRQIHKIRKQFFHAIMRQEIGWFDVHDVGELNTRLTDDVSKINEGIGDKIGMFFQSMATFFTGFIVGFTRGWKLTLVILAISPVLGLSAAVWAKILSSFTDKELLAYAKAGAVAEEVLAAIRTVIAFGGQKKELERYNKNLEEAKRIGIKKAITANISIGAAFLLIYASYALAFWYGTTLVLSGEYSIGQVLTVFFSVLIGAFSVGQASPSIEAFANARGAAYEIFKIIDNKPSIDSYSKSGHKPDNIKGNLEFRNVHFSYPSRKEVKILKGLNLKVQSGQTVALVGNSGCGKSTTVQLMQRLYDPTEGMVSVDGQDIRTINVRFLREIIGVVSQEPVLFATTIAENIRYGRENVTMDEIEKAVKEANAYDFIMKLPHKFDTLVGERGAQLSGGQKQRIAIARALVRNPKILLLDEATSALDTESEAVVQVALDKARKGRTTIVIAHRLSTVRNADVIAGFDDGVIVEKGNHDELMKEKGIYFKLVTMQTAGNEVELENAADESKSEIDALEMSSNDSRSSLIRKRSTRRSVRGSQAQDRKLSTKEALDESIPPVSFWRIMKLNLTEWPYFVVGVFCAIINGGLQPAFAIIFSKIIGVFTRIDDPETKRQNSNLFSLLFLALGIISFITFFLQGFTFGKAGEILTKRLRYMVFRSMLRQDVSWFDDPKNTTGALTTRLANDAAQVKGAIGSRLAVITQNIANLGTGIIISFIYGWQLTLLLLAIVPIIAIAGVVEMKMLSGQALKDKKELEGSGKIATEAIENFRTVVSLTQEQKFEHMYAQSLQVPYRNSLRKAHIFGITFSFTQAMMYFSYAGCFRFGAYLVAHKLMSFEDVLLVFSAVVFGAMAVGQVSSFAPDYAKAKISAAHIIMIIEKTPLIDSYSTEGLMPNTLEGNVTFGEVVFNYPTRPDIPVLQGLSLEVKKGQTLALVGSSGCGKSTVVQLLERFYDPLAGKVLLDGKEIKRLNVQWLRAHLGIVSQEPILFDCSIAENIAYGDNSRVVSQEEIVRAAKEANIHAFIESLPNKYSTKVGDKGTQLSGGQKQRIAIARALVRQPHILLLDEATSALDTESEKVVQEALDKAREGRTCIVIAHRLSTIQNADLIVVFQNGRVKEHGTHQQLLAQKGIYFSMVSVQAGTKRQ

A word on the IC50: it is the point on the concentration scale where inhibition reaches its midpoint. In the case of `COc1ccc2c3c(c4cc(OC)c(OC)cc4c2c1)C[C@H]1CCCN1C3` [(-)-ANTOFINE], the IC50 in the data set with HCT-116 stood at 8 nM; in the data set on A549 [1], 18 nM; in the data set with SK-HEP1, 8 nM; in the data set on A549 [2], 11 nM; in the data set with HCT-15, 13 nM; with SNU-638, 10 nM. Also, the Therm_solubility in data set [3] (buffer) is 47 µg/mL. For the same compound, the solubility thermodynamic in data set [4] was below 1 µg/mL. The Activity in data set [5] came to 37.9%.

Regarding `COc1ccc2c3c(c4cc(OC)c(OC)cc4c2c1)CC1CCCN1C3` (racemic) [(+/-)-ANTOFINE], the IC50 in the data set on HCT-116 stood at 11 nM; with A549 [1], 22 nM; in the data set with SK-HEP1 it was 16 nM; in the data set with A549 [2], 20 nM; with HCT-15, 25 nM; in the data set with SNU-638, 21 nM.

With `COc1ccc2c3c(c4cc(OC)c(OC)cc4c2c1)CC1(C(=O)O)CCCN1C3` (racemic), the concentration for half-maximal inhibition (IC50) in the data set on HCT-116, in the data set on A549 [1], with SK-HEP1, with A549 [2], in the data set on HCT-15 and in the data set on SNU-638 was above 1000 nM throughout.

As to `COc1ccc2c3c(c4cc(OC)c(OC)cc4c2c1)C[C@]1(CO)CCCN1C3`, the concentration for half-maximal inhibition (IC50) with HCT-116 was 800 nM; with A549 [1], 3660 nM; in the data set with SK-HEP1 it was 540 nM; in the data set with A549 [2], 2270 nM; in the data set with HCT-15 it was 1420 nM; with SNU-638, 1490 nM.

Take `COC(=O)C12CCCN1Cc1c(c3cc(OC)c(OC)cc3c3cc(OC)ccc13)C2` (racemic): the IC50 in the data set with HCT-116, in the data set with A549 [1], in the data set with SK-HEP1, in the data set on A549 [2], in the data set on HCT-15 and with SNU-638 was above 1000 nM each time.

In the case of `COc1ccc2c3c(c4cc(OC)c(OC)cc4c2c1)CC1(CO)CCCN1C3` (racemic), the IC50 was found to be 53 nM in the data set on HCT-116; 204 nM in the data set on A549 [1]; 100 nM with SK-HEP1; 167 nM in the data set on A549 [2]; 179 nM in the data set on HCT-15; 92 nM with SNU-638. Further, the solubility thermodynamic in [3] (1:1 mixture of phosphate buffer:ethanol, read-out: Therm_solubility) came out at 1390 µg/mL (≈ 3540 µM); in [4] it was 656 µg/mL (≈ 1670 µM).
